Laboratory results from the EternaBench riboswitch data.

Tests used:
[1] = tested on: MS2 coat protein; assay: apparent Kd, MS2 coat protein; higher = weaker binding; RNA-MaP array; tryptophan 2.4 mM where present
Summary of the method: (§1)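 On Illumina sequencing-chip clusters, designs were transcribed by stalled E. coli RNA polymerase and titrated with SNAP-549-labelled MS2 coat protein (0.7 or 1.5 nM, doubling to 3 µM), without and then with constant ligand, in 100 mM Tris-HCl pH 7.5, 80 mM KCl, 4 mM MgCl2, BSA, DTT, yeast tRNA and Tween-20. Apparent Kd is the median of filtered per-cluster curve fits to green signal normalised to red-channel RNA signal and control-cluster median Fmax.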

[2] = tested on: MS2 coat protein; assay: apparent Kd, MS2 coat protein; higher = weaker binding; RNA-MaP array; theophylline 2 mM where present
Summary of the method: as §1

[3] = designed as: OFF switch for tryptophan, no ligand
[4] = ligand present: tryptophan, designed as: OFF switch for tryptophan
[5] = designed as: ON switch for tryptophan, no ligand
[6] = ligand present: tryptophan, designed as: ON switch for tryptophan
[7] = designed as: ON switch for theophylline, no ligand
[8] = ligand present: theophylline, designed as: ON switch for theophylline
[9] = designed as: OFF switch for theophylline, no ligand
[10] = ligand present: theophylline, designed as: OFF switch for theophylline

UACUUGCUGACGGCCGCCACUAGUACAUGAGGAUCACCCAUGUACGGUCGCCCGGUGUGAUCCACUAGGACCGGGUCAGCAAGAU
apparent Kd [1, 3]: 38.3 nM
apparent Kd [1, 4]: 124 nM

AACACAUGAGGAUCACCCAUGUCCAUGUACCGAGGACCGGUACGGCCGCCACUCGACAUGAGGAUCACCCAUGUUCCAUGUUGUC
apparent Kd [1, 5]: 108 nM
apparent Kd [1, 6]: 149 nM

CUAAAUAUAACGGCCGCCACUUACUCAUGAGGUAACAACAUGAGGAUCACCCAUGUUUGAGGAUCAAGGACCGGGUUAUAUUUAG
apparent Kd [1, 5]: 25.6 nM
apparent Kd [1, 6]: 19 nM

GCCGCGGCCGGAAUAAACAUGGGUAAAUAACGAGGACCGGUACGGCCGCCACUCGAGAUAAAUAACAUGAGGAUCACCCAUGUAC
apparent Kd [1, 3]: 163 nM
apparent Kd [1, 4]: 80.3 nM

AAUGAGUGGUGGUCAAACAUGGGUGAUCAACGAGGACCGGUACGGCCGCCACUCGAUAACAUGAGGAUCACCCAUGUAAUAAUAA
apparent Kd [1, 3]: 234 nM
apparent Kd [1, 4]: 202 nM

AGAUGAGUCACGGCCGCCACUCUUAUCAGGAUCACCCAUGGUUGACAUGAGGAUCACCCAUGUAUGAGGACCGGGUGAUGAGCAU
apparent Kd [1, 3]: 12.2 nM
apparent Kd [1, 4]: 15.6 nM

AAUCAUGAAAACAUGACAUGAGGAUCACUCCGAGGACCGGUACGGCCGCCACUCGCGAGGAGGCACAUGAGGAUCACCCAUGUUA
apparent Kd [1, 5]: 69 nM
apparent Kd [1, 6]: 82.7 nM

AACGUCUUGUCGGCCGCCACUGUAUGGUGCGUGACAUGAAACAUGAGGAUCACCCAUGUAGCAUGCAGGACCGGGACAGUGCCAA
apparent Kd [1, 3]: 9.84 nM
apparent Kd [1, 4]: 17.8 nM

CUACAUUUGUAGAAACCGGUCAACAUUAUUCGAGGACCGGUACGGCCGCCACUCGUAUCAUUUGAUACAUGAGGAUCACCCAUGU
apparent Kd [1, 5]: 19.2 nM
apparent Kd [1, 6]: 22.6 nM

AAAACAUGAGGAUCACCCAUGUACAUGGGUCGAGGACCGGUACGGCCGCCACUCGCCGCCCGCCCGCCCGCCACCUCUCCCGCCC
apparent Kd [1, 5]: 69.9 nM
apparent Kd [1, 6]: 66.2 nM

CACGAUUUGUCGGCCGCCACUAAGGUAACUCUUCUCACAUGAGGAUCACCCAUGUGCCCGAAGCUUAGGACCGGGAUAAUGGGUG
apparent Kd [1, 5]: 118 nM
apparent Kd [1, 6]: 40.8 nM

GACUAUAUGAUAUGUCAGAAAUCCUCGAAACGAGGACCGGUACGGCCGCCACUCGAGUGAUAAACAUGAGGAUCACCCAUGUAAA
apparent Kd [1, 3]: 22.5 nM
apparent Kd [1, 4]: 51.9 nM

GCUAGGUCAUCGGCCGCCACUAACGAUGGCUCCGACAUGAGGAUCACCCAUGUGCCACAUGCGCAUAGGACCGGGAUGACCUAGC
apparent Kd [1, 5]: 18.5 nM
apparent Kd [1, 6]: 14.3 nM

AUAUAUACAUGAGGAUCACCCAUGUUAUUUCGAGGACCGGUACGGCCGCCACUCGAUAGAGUAGAAGUAAAUUUUAAUUCAUGUA
apparent Kd [1, 5]: 14.3 nM
apparent Kd [1, 6]: 14.1 nM

AAGACAUGAGGAUCACCCAUGUCGUCUACACGAGGACCGGUACGGCCGCCACUCGUUUGCCAAUGAGCGCAUGCGGCCUGGGUAU
apparent Kd [1, 3]: 13.3 nM
apparent Kd [1, 4]: 24.1 nM

UUCACAUGGUAUGAAUAUACAUAUAAGAAACGAGGACCGGUACGGCCGCCACUCGUGCCGGAAACAUGAGGAUCACCCAUGUGUU
apparent Kd [1, 3]: 63.5 nM
apparent Kd [1, 4]: 58.5 nM

ACUACAAAGUAGUAUAUACGAAAGUAUAGACGAGGACCGGUACGGCCGCCACUCGGUACCGGAAACACAUGAGGAUCACCCAUGU
apparent Kd [1, 3]: 20.6 nM
apparent Kd [1, 4]: 17.6 nM

AUAACGAGUGGUGGAAUACAUGGGUGAUAACGAGGACCGGUACGGCCGCCACUCGAUAACAUGAGGAUCACCCAUGUAAUAAUAA
apparent Kd [1, 3]: 161 nM
apparent Kd [1, 4]: 31.1 nM

GGAUAGAUAGGAGAUACCAGAUACAUCAACAUGAGGAUCACCCAUGUGUCUGCACUAAGUGUCCCUUGGCAGCUCGGAGAUCUGA
apparent Kd [2, 7]: 32.3 nM
apparent Kd [2, 8]: 20.5 nM

ACAUGAGGAUCACCCAUGUUCCUCGCCGAUACCAGUGAAGAAUUACGCCCUUGGCAGCGGAAAGAGUAUUUUGGAGAUGAGGUAC
apparent Kd [2, 9]: 69.8 nM
apparent Kd [2, 10]: 83.5 nM

GGAAGCAGGACUGAUACCAGUCCAGCGAAUCAUACGACGCAACAUGAGGAUCACCCAUGUGACCCUUGGCAGCAGACUGCUACCG
apparent Kd [2, 7]: 31.5 nM
apparent Kd [2, 8]: 13.7 nM

AACAUGAGGAUCACCCAUGUAUUGGGUGAUACCAGCCUGAAUAAUGGCCCUUGGCAGCACCGCGCUAACUUUAUGUCUGCGAAAC
apparent Kd [2, 7]: 127 nM
apparent Kd [2, 8]: 138 nM

UCUCGGUCUUUCUUUCUCCGAGAAUAUGAUACCAGUUAGUUUUAUGGCCCUUGGCAGCAUAGAACAUGAGGAUCACCCAUGUGUU
apparent Kd [2, 7]: 94.2 nM
apparent Kd [2, 8]: 108 nM

AUGUCGUUGAAUAUAGCGGCUUGGAGUGAUACCAGCAUGAUCCAAUGCCCUUGGCAGCAUAACAUGAGGAUCACCCAUGUUCCAG
apparent Kd [2, 7]: 57.6 nM
apparent Kd [2, 8]: 74.6 nM

AGUGUUAUAACUGAUACCAGACUCUCAUGUUUACAUGAGGAUCACCCAUGUUAUUUCUUUGUCCCUUGGCAGCAGAAUUUACACA
apparent Kd [2, 7]: 317 nM
apparent Kd [2, 8]: 49.3 nM

AUCGUACCUGAUGAUACCAGCAAUUGCUCGUAACAUGAGGAUCACCCAUGUGACCAGUGAUGCCCUUGGCAGCAUGAUCGGUGCA
apparent Kd [2, 7]: 53.8 nM
apparent Kd [2, 8]: 12.4 nM

GAGACAUGAGGAUCACCCAUGUUAGAUGAUACCAGUUAGAGAAGGAGCCCUUGGCAGCGUAAAUCUAGAGCCUAUGACGACAUGU
apparent Kd [2, 7]: 13.4 nM
apparent Kd [2, 8]: 14.2 nM

ACAUGAGGAUCACCCAUGUUCCUCAUUGAUACCAGUGAAUUUAGACGCCCUUGGCAGCGAGUUUUUUUAUAAGAUGUUUUUUUUU
apparent Kd [2, 9]: 545 nM
apparent Kd [2, 10]: 1110 nM

GUAUGGAAACAUACUAGGGUAUCAUGAGAUACCAGUACAGAAAUGUACCCUUGGCAGCUCUAGCAUACAUGAGGAUCACCCAUGU
apparent Kd [2, 9]: 14 nM
apparent Kd [2, 10]: 22.9 nM

ACGACGCAUAGUGAUACCAGCACAACAUGAGGAUCACCCAUGUCACAUAUGUUGUAAUAAUGCCCUUGGCAGCACUAUGCGUCAG
apparent Kd [2, 7]: 52 nM
apparent Kd [2, 8]: 87.3 nM

ACGUCACGUUUACUCGUGGUUUCGAUCGAUACCAGUAGCGAGAGUUACCCUUGGCAGCGACAUGAGGAUCACCCAUGUACGAAGA
apparent Kd [2, 9]: 13.5 nM
apparent Kd [2, 10]: 18.4 nM

UGUUUGGUGCGCGAGUGUUGGAUAAAUGAUACCAGUGUAGAUGUACGCCCUUGGCAGCGUAUCCGAACAUGAGGAUCACCCAUGU
apparent Kd [2, 7]: 37.7 nM
apparent Kd [2, 8]: 67.2 nM

UCGCACAUGAGGAUCACCCAUGUACUAGAUACCAGUGACGCGGUGCACCCUUGGCAGCUGGUGCUGAGUGAUGGUUCCCUCGGCA
apparent Kd [2, 9]: 119 nM
apparent Kd [2, 10]: 143 nM

CUCGAGUUAUGAGAUACCAGACUAUAGUUUACAUGAGGAUCACCCAUGUUAUGGGUGGUGGUCCCUUGGCAGCUCAUAUGUUUAA
apparent Kd [2, 9]: 60.1 nM
apparent Kd [2, 10]: 284 nM

UAUAUAGUGAUGGAUACCAGCAGAGAAAACGUUUAUCCUAACAUGAGGAUCACCCAUGUAUGCCCUUGGCAGCUGUUGUUAUAUA
apparent Kd [2, 9]: 20.1 nM
apparent Kd [2, 10]: 28 nM

AAUAUAAGUGUAAUUAUAUGUAUCUCUGAUACCAGACUCUCAUGUGUCCCUUGGCAGCAGUUACAUGAGGAUCACCCAUGUAUUA
apparent Kd [2, 7]: 103 nM
apparent Kd [2, 8]: 31.9 nM

AAUAACAUGAGGAUCACCCAUGUAAAAGAUACCAGAGUGAUGAUCCUCCCUUGGCAGCUUAAAACGCUAUUGGAAACAAUAGCGA
apparent Kd [2, 7]: 80.5 nM
apparent Kd [2, 8]: 168 nM

UCUUUCUUUGUAGAUACCAGCGUGUUAUCUUUCUUUUGACAUGAGGAUCACCCAUGUAUAUGCCCUUGGCAGCUACAUAUUCUUU
apparent Kd [2, 7]: 18.5 nM
apparent Kd [2, 8]: 14.2 nM

ACAAGUCCUCAUGAUACCAGCGAUGAGACAAAGUCUCAACAUGAGGAUCACCCAUGUACUCGCCCUUGGCAGCAUACGGUUUUUG
apparent Kd [2, 7]: 415 nM
apparent Kd [2, 8]: 43.6 nM

ACACCGAAAGGUGCAUUUACCUUAUCAGAUACCAGACUUUACGUUGUCCCUUGGCAGCUGUAUCACAUGAGGAUCACCCAUGUUG
apparent Kd [2, 7]: 15.5 nM
apparent Kd [2, 8]: 16.5 nM

ACAUGAAGAUUAAUCGUGGGCAUACUCGAUACCAGUAUUUUAACCUACCCUUGGCAGCGACAUGAGGAUCACCCAUGUGAGAUGA
apparent Kd [2, 9]: 21.6 nM
apparent Kd [2, 10]: 28.9 nM

AAUAAGUAUCUGCUAGGUGAUCCAGCAGAUACCAGCUAGGAAACUAGCCCUUGGCAGCUGCAACAUGAGGAUCACCCAUGUAAUA
apparent Kd [2, 9]: 444 nM
apparent Kd [2, 10]: 228 nM

GAUGAUAUUGCAGAUACCAGACACAUGAGGAUCACCCAUGUCGCUGAGAUGCUGGAUCGUGUCCCUUGGCAGCUGCGAUAUCAUC
apparent Kd [2, 9]: 55.1 nM
apparent Kd [2, 10]: 402 nM

UGACAUUGCUCAGAUACCAGACAUGAGGAUCACCCAUGUACCAAGAAAACGUACAUAAAUGUCCCUUGGCAGCUGAGCAAUGUCU
apparent Kd [2, 9]: 524 nM
apparent Kd [2, 10]: 713 nM

GGUGGGACUUGUGAUACCAGCCCAAUUCGAAUCGAAUUGCACAUGAGGAUCACCCAUGUCGGCCCUUGGCAGCAUGAGUAUUUAU
apparent Kd [2, 7]: 312 nM
apparent Kd [2, 8]: 16.8 nM
